# Rows were chosen to be rich in hits. Some 3.5% of all compounds tested hit in one or more screens of this group.
# MrgX1 agonist – agonists of human MrgX1 receptor, primary screen, HEK293 cells, Fluo-4 calcium flux | Fluo-4 calcium fluorescence, agonist mode; stronger effect = higher value | 310,000 tested, 0.44% active | B-score at 10 µM | Mas-related G-protein coupled receptor member X1 (Homo sapiens), Q96LB2;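 active = calcium response B-score plate-corrected fluorescence ratio at least 3 library SD, with starting fluorescence B-score inside 5 SD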
# Target sequence (Q96LB2 whole entry, looked up): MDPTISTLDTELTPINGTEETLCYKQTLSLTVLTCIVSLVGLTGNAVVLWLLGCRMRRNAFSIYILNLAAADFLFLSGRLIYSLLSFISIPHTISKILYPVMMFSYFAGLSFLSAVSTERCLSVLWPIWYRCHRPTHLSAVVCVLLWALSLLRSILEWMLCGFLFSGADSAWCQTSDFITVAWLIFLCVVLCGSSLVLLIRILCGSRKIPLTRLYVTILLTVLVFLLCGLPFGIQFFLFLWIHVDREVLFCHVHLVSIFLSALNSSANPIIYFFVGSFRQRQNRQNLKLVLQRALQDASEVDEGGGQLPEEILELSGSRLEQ
#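 System: HEK293 cells stably expressing human MrgX1 receptor; Dosing: test compound in the initial addition of three; Schedule: overnight plating, then 30 min 37 °C plus 30 min room-temperature dye loading; Detection: kinetic calcium dye fluorescence, Fluo-4 NW; Controls: per-plate positive and negative controls for Z′ factor.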
# MrgX1 antagonist – antagonists of human MrgX1 receptor, primary screen, HEK293 cells, Fluo-4 calcium flux; Mas-related G-protein coupled receptor member X1 (Homo sapiens), Q96LB2; BAM8-22 antagonism; stronger effect = lower value; B-score at 10 µM; 310,000 tested, 1.3% active;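 active = calcium-response B-score plate-corrected more than 3 library SD below zero, starting fluorescence within 5 deviations, no agonist response on first addition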;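 note: peak minus trough fluorescence over baseline after final BAM8-22 challenge near maximal dose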
# MrgX1 PAM – positive allosteric modulators of MrgX1, primary screen, HEK293 cells, Fluo-4 calcium flux; FDSS; stronger effect = higher value; B-score at 10 µM; 310,000 tested, 0.63% active;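 active = plate-corrected calcium response at least 3 library SD above typical, normal starting fluorescence, not activating the receptor alone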;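 note: compound read alongside a low EC10 to EC30 dose of BAM8-22 agonist; peak minus trough fluorescence over baseline measured at the second addition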
# RGS4 block – RGS4 inhibitors, primary screen, cell-based, HEK293 M3R inducible RGS4, calcium flux; Regulator of G-protein signaling 4 (Homo sapiens), P49798; Fluo-4 calcium flux; stronger effect = higher value; triggered by carbachol at its EC20; B-score at 10 µM; 310,000 tested, 0.45% active;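 active = B-score, a plate-corrected calcium signal, over three deviations above library mean, with baseline fluorescence within five deviations of library mean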;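 note: RGS4 expression induced by doxycycline in cells with stable M3 receptor; B-score is computed from the integrated fluorescence ratio over baseline after carbachol; higher B-score means a larger calcium signal and so more RGS4 inhibition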
# Target sequence (P49798 whole entry, looked up): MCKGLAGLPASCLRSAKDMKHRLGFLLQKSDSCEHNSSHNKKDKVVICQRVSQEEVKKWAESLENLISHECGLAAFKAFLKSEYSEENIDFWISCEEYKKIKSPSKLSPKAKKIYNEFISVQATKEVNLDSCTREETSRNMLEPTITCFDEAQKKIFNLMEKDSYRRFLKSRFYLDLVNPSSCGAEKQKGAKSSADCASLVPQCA
# RGS4 act – RGS4 potentiators or activators, primary screen, cell-based, HEK293 M3R inducible RGS4, calcium flux; carbachol calcium flux Fluo4; stronger effect = lower value; B-score at 10 µM; 310,000 tested, 0.92% active; AID 463111, 2010;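 active = B-score of the integrated calcium signal more than 4 SD below the library mean, with starting fluorescence not abnormally high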;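 note: negative B-score means reduced calcium response which marks RGS4 activation or potentiation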
#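 test system = M3R-expressing HEK293 line, RGS4 induced by doxycycline | probe or stimulus = carbachol at ECmax as muscarinic agonist stimulus | timing = dye loading 30 min 37 °C, buffer rest 30 min RT | signal = calcium dye Fluo4 fluorescence | evaluation = B score from integrated fluorescence ratio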
# A number is an active result; n = inactive; x = not tested or not shown; ! = not active in a repeat.
SMILES,MrgX1 agonist,MrgX1 antagonist,MrgX1 PAM,RGS4 block,RGS4 act
CCn1c(CC(=O)Nc2ccc(C)cc2)nnc1SCC(=O)NCCc1ccccc1,n,-5.5,n,n,n
CC(C)(C)c1ccc(C(=O)NC(=S)NNC(=O)COc2ccccc2)cc1,45,n,n,n,-7.5
CCCCOc1ccc(NC(=O)Nc2nnc(C)s2)cc1,n,n,n,n,n
Cc1cc(C(=O)CN2C(=O)NC(C)(c3cccc(Br)c3)C2=O)c(C)n1Cc1ccco1 (centres undefined),n,n,n,n,n
COc1ccccc1NC(=O)CCN1C(=O)C2CC=CCC2C1=O (centres undefined),n,n,n,n,n
N#CCCN(C(=O)COC(=O)c1ccc(CNS(=O)(=O)c2ccc(F)c(Cl)c2)cc1)c1ccc(F)cc1,n,n,n,n,-8.84
COc1ccccc1NC(=O)c1ccc2c(O)c(S(=O)(=O)c3ccccc3)c(=O)[nH]c2c1,n,n,n,n,n
Cc1cc(C)n(CC(=O)N/N=C/c2cccs2)n1,n,-4.62,n,n,n
COc1ccccc1OCCOCCOc1ccc(C)cc1[N+](=O)[O-],n,-7.02,n,n,n
COc1ccc2oc(-c3ccc(NC(=O)c4ccc(N5CCOCC5)c([N+](=O)[O-])c4)cc3)nc2c1,n,n,n,n,n
Cc1cc2c(c(SCC(=O)N(C)c3ccccc3)n1)C(=O)OC2,n,n,n,n,n
Cc1ccc(N(Cc2cc3ccccc3[nH]c2=O)C(=O)c2ccco2)c(C)c1,n,n,n,n,n
Cc1ccc(/C=C/C(=O)Nc2cccnc2)o1,n,-7.1,n,n,n
COc1ccc(OC)c(S(=O)(=O)N2CCC(C(=O)NCc3ccc4c(c3)OCO4)CC2)c1,n,n,n,n,n
C[C@]12C(=O)N(c3ccc(Br)cc3)C(=O)N1[C@@H]1c3ccccc3OC[C@@H]1[C@H]2c1ccccc1,n,n,n,n,n
COc1cc(C2Oc3cc(C4Oc5cc(O)cc(O)c5C(=O)C4O)ccc3OC2CO)ccc1O (centres undefined),n,n,8.77,n,n
O=C(NC12CC3CC(CC(C3)C1)C2)c1ccccc1,n,n,n,n,n
N#Cc1nc(COc2ccccc2)oc1N1CCOCC1,n,n,n,n,-7.2
COC(=O)c1cc(OC)c(OC)cc1NC(=S)N1CCN(C)CC1,n,n,n,n,n
Cc1cccc(C(C)C)c1NC(=O)c1c(-c2ccccc2)noc1C,n,n,n,n,n
COc1ccc(CSCC(=O)Nc2ccccc2)cc1[N+](=O)[O-],n,n,n,n,n
Cc1nc(NC(=O)c2ccccc2)sc1-c1csc(Nc2cccc(F)c2)n1,n,n,n,n,n
Cc1ccc(S(=O)(=O)N2[C@@H](c3ccccc3F)C(C(=O)O)=CC[C@H]2c2cccc(C)c2)cc1,n,n,11,x,x
O=C(O)CCC(=O)N1N=C(c2ccc(Br)cc2)CC1c1cccc(Br)c1 (centres undefined),n,n,n,n,n
CCCCc1ccc(C2C(C#N)=C(N)SC(N)=C2C#N)s1,n,-9.64,n,x,x
SMILES,MrgX1 agonist,MrgX1 antagonist,MrgX1 PAM,RGS4 block,RGS4 act
CCOC(=O)C1(Cc2cccc(F)c2)CCN(C(=O)Cn2cnnn2)CC1,n,n,n,n,n
CCOc1cc(/C=C2/SC(=S)N(Cc3ccccc3)C2=O)ccc1O,n,n,n,n,n
CC(C)(C)[C@H]1C=C(C(=O)N2CCN(Cc3ccccc3)CC2)O[C@@H](OCc2ccc(CO)cc2)C1,n,n,7.4,n,n
CC(C)C(C(=O)O)N1C(=O)/C(=C/C=C/c2ccco2)SC1=S (centres undefined),n,-5.3,n,n,n
O=C(O)C1CCN(c2nc(-c3ccccc3)nc3c2oc2ccccc23)CC1,n,n,n,n,n
O=C(COc1ccccc1F)NNC(=O)c1cccc(-n2cccc2)c1,n,-4.99,n,n,n
N#C/C(=C/c1ccc(N2CCCCCC2)o1)c1ccc(Cl)cc1,n,n,6.5,n,n
CCOc1ccc(NC(=O)CN(C)C(=O)c2cn(-c3ccc(F)cc3)nc2-c2cccc(OC)c2)cc1OCC,n,n,n,n,-7.2
CC[N+](C)(CC)CCC/C(=N/O)C(O)(c1ccccc1)c1ccccc1,n,n,n,n,-9.7
COc1ccc(C)cc1S(=O)(=O)N(CC(=O)NC1CCCC1)c1ccc(F)cc1,n,n,n,n,n
Cc1ccccc1N(C(=O)c1csnn1)C(C(=O)NC1CCCC1)c1ccncc1 (centres undefined),n,n,n,n,n
CCSc1ccc2cc(OC)ccc2[n+]1CC,n,n,n,n,n
CCOC(=O)C1(CCc2ccccc2)CCN(Cc2ccc(C(=O)OC)cc2)CC1,n,n,n,n,n
Cc1cc(C)n2nc(C(=O)Nc3nccs3)nc2n1,n,n,n,n,n
O=C1CC(c2ccccc2)CC(O)=C1C=NCc1ccncc1 (centres undefined),n,-6.4,n,n,n
Cc1nnc2sc(SCc3ccc(Cl)cc3)nn2c1=O,n,-6.6,n,n,n
COc1ccc(N2C(=O)[C@@H]3[C@H](C2=O)[C@H]2c4ccccc4C=CN2[C@@H]3C(=O)Nc2ccccc2)cc1,n,-7.1,n,x,x
COc1ccc(/C=N/NC(=O)COc2ccc3ccccc3c2)c(C(=O)O)c1OC,n,-5.4,n,n,n
CC(Nc1ncnc2sccc12)c1ccccc1 (centres undefined),n,n,n,n,n
CC1CN(C)C(C)CC1OC(=O)C(c1ccccc1)c1ccccc1 (centres undefined),n,n,n,n,-7.23
COc1ccc2nc(C)cc(SCC(=O)N/N=C/c3cccc4ccccc34)c2c1,n,n,n,n,n
CCCNC(=O)OC[C@H]1O[C@H](CCO/N=C(\C)CCN2CCc3nc(-c4ccccc4)c(-c4ccccc4)cc3C2)C=C[C@@H]1Oc1ccc(OC)cc1,n,n,n,n,-8.1
COC(=O)c1ccccc1NC(=O)C1CCCC1,n,n,n,n,n
COc1ccc(S(=O)(=O)CC(=O)c2cc3cccc(C)c3oc2=O)cc1,42,n,n,n,n
CCC(C)C(NC(=O)OC(C)(C)C)C(=O)NC(Cc1ccccc1)C(=O)OC (centres undefined),n,n,7.3,n,n
CC(C)(C)NC(=O)[C@@H]1C[C@@H]2CCCC[C@@H]2CN1C[C@@H](O)[C@H](Cc1ccccc1)NC(=O)[C@H](CC(N)=O)NC(=O)c1ccc2ccccc2n1,n,-6!,n,n,n
COc1ccc(CCNC(=O)c2ccc3nc(-c4ccco4)c(-c4ccco4)nc3c2)cc1OC,n,-4.6,n,x,x
Cn1c(CNC(=O)CCNC(=O)c2cccc(Cl)c2)cc(=O)n(C)c1=O,n,n,n,n,n
Cc1ccc(-n2nc3c(c2NC(=O)c2ccc4c(c2)OCO4)CS(=O)(=O)C3)c(C)c1,n,n,n,n,n

# Source: PubChem BioAssay
